# Laboratory results as given in ChEMBL document CHEMBL1157562, “Piperazinyl glutamate pyridines as potent orally bioavailable P2Y12 antagonists for inhibition of platelet aggregation” (J Med Chem, 2010).
# Assays:
# P2Y purinoceptor 12 = P2Y purinoceptor 12 (Homo sapiens, UniProt Q9H244); assay: Displacement of [33P]ADP from human recombinant P2Y12 receptor expressed in CHO cells; assay type: cell-based
# How it was run: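 Washed membranes from CHO cells expressing synthetic human P2Y12, incubated 1 h at room temperature with 0.2 nM 33P-MeSADP in 50 mM Tris/100 mM NaCl/1 mM EDTA. Compound was tested as a 7-point 3-fold series in triplicate. Nonspecific binding was defined with 300 nM 2-MeSADP, followed by filtration.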
# [1] = Antiplatelet aggregation activity against adenosine diphosphate-induced human platelet rich plasma assessed as inhibition of platelet aggregation by turbidimetric method; assay type: functional; settings: Homo sapiens, Platelet, Plasma
# How it was run: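 Human PRP, prepared by two-step centrifugation and adjusted to 330 000 platelets/μL with PPP. Compound was preincubated 5 min at 37 °C in 0.5% DMSO, then 20 μM ADP was added. OD626 was read kinetically for 15 min at 37 °C with mixing between reads.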
# Platelet = assay: Relative potency, ratio of IC50 for drug to IC50 for AZD-6140 for platelet aggregation in human platelet rich plasma; assay type: functional
# Chain of P2Y purinoceptor 12 (Q9H244 whole entry): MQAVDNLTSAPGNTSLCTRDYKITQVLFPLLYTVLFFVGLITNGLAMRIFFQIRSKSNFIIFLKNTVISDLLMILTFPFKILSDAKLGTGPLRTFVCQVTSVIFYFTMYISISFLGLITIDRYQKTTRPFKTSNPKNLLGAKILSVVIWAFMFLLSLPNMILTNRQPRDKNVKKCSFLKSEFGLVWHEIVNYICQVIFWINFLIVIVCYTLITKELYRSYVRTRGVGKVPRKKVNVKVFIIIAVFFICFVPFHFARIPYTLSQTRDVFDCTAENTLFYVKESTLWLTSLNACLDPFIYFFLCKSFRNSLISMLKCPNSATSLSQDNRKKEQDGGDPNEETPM
smiles,measurement,setting,value
CCCCCOC(=O)N1CCN(C(=O)[C@H](CCC(=O)O)NC(=O)c2cc(CCC(=O)N3CCOCC3)cc(-c3ccccc3)n2)CC1,Ki,P2Y purinoceptor 12,3.7 nM
same,IC50,[1],3100 nM
same,Ratio IC50,Platelet,2.4
CCCCCOC(=O)N1CCN(C(=O)[C@H](CCC(=O)O)NC(=O)c2cc(C(=O)NCCC)cc(-c3ccccc3)n2)CC1,Ki,P2Y purinoceptor 12,11 nM
same,IC50,[1],12000 nM
same,Ratio IC50,Platelet,20
CCCCCOC(=O)N1CCN(C(=O)[C@H](CCC(=O)O)NC(=O)c2cc(NC(=O)OCCCN)cc(-c3ccccc3)n2)CC1,Ki,P2Y purinoceptor 12,1.9 nM
same,IC50,[1],5700 nM
same,Ratio IC50,Platelet,3.9
CCCCCOC(=O)N1CCN(C(=O)[C@H](CCC(=O)O)NC(=O)c2cc(NC(=O)OCC3CCNCC3)cc(-c3ccccc3)n2)CC1,Ki,P2Y purinoceptor 12,1.7 nM
same,IC50,[1],5800 nM
same,Ratio IC50,Platelet,3.7
CCCCOC(=O)N1CCN(C(=O)[C@H](CCC(=O)O)NC(=O)c2cc(OC3CCOCC3)cc(-c3ccccc3)n2)CC1,Ki,P2Y purinoceptor 12,10 nM
same,IC50,[1],4100 nM
same,Ratio IC50,Platelet,6.3
CCCCCOC(=O)N1CCN(C(=O)[C@H](CCC(=O)O)NC(=O)c2cc(NC(=O)NCC(=O)N(C)C)cc(-c3ccccc3)n2)CC1,Ki,P2Y purinoceptor 12,4.7 nM
same,IC50,[1],3400 nM
same,Ratio IC50,Platelet,3.9
CCCCOC(=O)N1CCN(C(=O)[C@H](CCC(=O)O)NC(=O)c2cc(OCCCOC)cc(-c3ccccc3)n2)CC1,Ki,P2Y purinoceptor 12,5.9 nM
same,IC50,[1],2200 nM
same,Ratio IC50,Platelet,3.9
CCCCOC(=O)N1CCN(C(=O)[C@H](CCC(=O)O)NC(=O)c2cc(OC3CCN(C(C)C)CC3)cc(-c3ccccc3)n2)CC1,Ki,P2Y purinoceptor 12,10 nM
same,IC50,[1],880 nM
same,Ratio IC50,Platelet,0.75
CCCCCCOC(=O)N1CCN(C(=O)[C@H](CCC(=O)O)NC(=O)c2cc(N3CCC(N4CCCC4)CC3)cc(-c3ccccc3)n2)CC1,Ki,P2Y purinoceptor 12,2.6 nM
same,IC50,[1],1200 nM
same,Ratio IC50,Platelet,2.3
CCCCCOC(=O)N1CCN(C(=O)[C@H](CCC(=O)O)NC(=O)c2cc(OCC)cc(-c3ccccc3)n2)CC1,Ki,P2Y purinoceptor 12,7.9 nM
same,IC50,[1],17000 nM
same,Ratio IC50,Platelet,23
CCCCCCOC(=O)N1CCN(C(=O)[C@H](CCC(=O)O)NC(=O)c2cc(OCCCC)cc(-c3ccccc3)n2)CC1,Ki,P2Y purinoceptor 12,89 nM
same,IC50,[1],97000 nM
same,Ratio IC50,Platelet,65
CCCCCOC(=O)N1CCN(C(=O)[C@H](CCC(=O)O)NC(=O)c2cc(OC(=O)N3CCCCC3)cc(-c3ccccc3)n2)CC1,Ki,P2Y purinoceptor 12,11 nM
same,IC50,[1],2100 nM
same,Ratio IC50,Platelet,1.3
CCCOc1cc(C(=O)N[C@@H](CCC(=O)O)C(=O)N2CCN(C(=O)OCC)CC2)nc(-c2ccccc2)c1,Ki,P2Y purinoceptor 12,120 nM
same,IC50,[1],36000 nM
same,Ratio IC50,Platelet,46
CCCCOC(=O)N1CCN(C(=O)[C@H](CCC(=O)O)NC(=O)c2cc(OC(=O)N(C)C)cc(-c3ccccc3)n2)CC1,Ki,P2Y purinoceptor 12,2 nM
same,IC50,[1],1100 nM
same,Ratio IC50,Platelet,1.1
CCCCCCOC(=O)N1CCN(C(=O)[C@H](CCC(=O)O)NC(=O)c2cc(OCCO)cc(-c3ccccc3)n2)CC1,Ki,P2Y purinoceptor 12,18 nM
same,IC50,[1],21000 nM
same,Ratio IC50,Platelet,13
CCCCOC(=O)N1CCN(C(=O)[C@H](CCC(=O)O)NC(=O)c2cc(OCC3CCN(C(C)C)CC3)cc(-c3ccccc3)n2)CC1,Ki,P2Y purinoceptor 12,4.5 nM
same,IC50,[1],410 nM
same,Ratio IC50,Platelet,0.33
CCCCOC(=O)N1CCN(C(=O)[C@H](CCC(=O)O)NC(=O)c2cc(OC3CCN(C)CC3)cc(-c3ccccc3)n2)CC1,Ki,P2Y purinoceptor 12,2.5 nM
same,IC50,[1],2000 nM
same,Ratio IC50,Platelet,1.9
CCCCCOC(=O)N1CCN(C(=O)[C@H](CCC(=O)O)NC(=O)c2cc(OC(=O)N(C)C3CCOC3)cc(-c3ccccc3)n2)CC1 (some centres not stated),Ki,P2Y purinoceptor 12,2.3 nM
same,IC50,[1],470 nM
same,Ratio IC50,Platelet,0.59
CCCCCOC(=O)N1CCN(C(=O)[C@H](CCC(=O)O)NC(=O)c2cc(OC(=O)N3CCC(OCC)CC3)cc(-c3ccccc3)n2)CC1,Ki,P2Y purinoceptor 12,6 nM
same,IC50,[1],590 nM
same,Ratio IC50,Platelet,1.2
CCCCOC(=O)N1CCN(C(=O)[C@H](CCC(=O)O)NC(=O)c2cc(OCCC3CCCCN3)cc(-c3ccccc3)n2)CC1 (some centres not stated),Ki,P2Y purinoceptor 12,3.7 nM
same,IC50,[1],810 nM
same,Ratio IC50,Platelet,0.88
CCOC(=O)N1CCN(C(=O)[C@H](CCC(=O)O)NC(=O)c2cc(OCC)cc(-c3ccccc3)n2)CC1,Ki,P2Y purinoceptor 12,94 nM
same,IC50,[1],31000 nM
same,Ratio IC50,Platelet,44
CCOC(=O)N1CCN(C(=O)[C@H](CCC(=O)O)NC(=O)c2cc(O)cc(-c3ccccc3)n2)CC1,Ki,P2Y purinoceptor 12,62 nM
same,IC50,[1],24000 nM
same,Ratio IC50,Platelet,41
CCCCCCOC(=O)N1CCN(C(=O)[C@H](CCC(=O)O)NC(=O)c2cc(N3CCC(N)CC3)cc(-c3ccccc3)n2)CC1,Ki,P2Y purinoceptor 12,3.3 nM
same,IC50,[1],2400 nM
same,Ratio IC50,Platelet,3.4
CCCCOC(=O)N1CCN(C(=O)[C@H](CCC(=O)O)NC(=O)c2cc(N3CCC(NC)CC3)cc(-c3ccccc3)n2)CC1,Ki,P2Y purinoceptor 12,2.7 nM
same,IC50,[1],1200 nM
same,Ratio IC50,Platelet,0.86
CCCCCOC(=O)N1CCN(C(=O)[C@H](CCC(=O)O)NC(=O)c2cc(NCCC)cc(-c3ccccc3)n2)CC1,Ki,P2Y purinoceptor 12,12 nM
same,IC50,[1],13000 nM
same,Ratio IC50,Platelet,14
CCCCCOC(=O)N1CCN(C(=O)[C@H](CCC(=O)O)NC(=O)c2cc(OC3CCN(C)CC3)cc(-c3ccccc3)n2)CC1,Ki,P2Y purinoceptor 12,5 nM
same,IC50,[1],1800 nM
same,Ratio IC50,Platelet,1.8
CCCCCCOC(=O)N1CCN(C(=O)[C@H](CCC(=O)O)NC(=O)c2cc(OCC3CCNCC3)cc(-c3ccccc3)n2)CC1,Ki,P2Y purinoceptor 12,4.5 nM
same,IC50,[1],640 nM
same,Ratio IC50,Platelet,1.3
CCCCCOC(=O)N1CCN(C(=O)[C@H](CCC(=O)O)NC(=O)c2cc(C(=O)N(C)C3CCN(C)CC3)cc(-c3ccccc3)n2)CC1,Ki,P2Y purinoceptor 12,11 nM
same,IC50,[1],350 nM
same,Ratio IC50,Platelet,0.83
CCCCCOC(=O)N1CCN(C(=O)[C@H](CCC(=O)O)NC(=O)c2cc(CCCO)cc(-c3ccccc3)n2)CC1,Ki,P2Y purinoceptor 12,3.8 nM
same,IC50,[1],1900 nM
same,Ratio IC50,Platelet,2.6
CCCCOC(=O)N1CCN(C(=O)[C@H](CCC(=O)O)NC(=O)c2cc(OCC3CCNCC3)cc(-c3ccccc3)n2)CC1,Ki,P2Y purinoceptor 12,4.2 nM
same,IC50,[1],210 nM
same,Ratio IC50,Platelet,0.37
CCCCOC(=O)N1CCN(C(=O)[C@H](CCC(=O)O)NC(=O)c2cc(OC3CCNC3)cc(-c3ccccc3)n2)CC1 (some centres not stated),Ki,P2Y purinoceptor 12,3.7 nM
same,IC50,[1],2600 nM
same,Ratio IC50,Platelet,1.3
CCCCCOC(=O)N1CCN(C(=O)[C@H](CCC(=O)O)NC(=O)c2cc(C(=O)NC3CCOCC3)cc(-c3ccccc3)n2)CC1,Ki,P2Y purinoceptor 12,4.6 nM
same,IC50,[1],5600 nM
same,Ratio IC50,Platelet,10
CCCCOC(=O)N1CCN(C(=O)[C@H](CCC(=O)O)NC(=O)c2cc(OC(=O)N(C)CC3CCOCC3)cc(-c3ccccc3)n2)CC1,Ki,P2Y purinoceptor 12,1.5 nM
same,IC50,[1],590 nM
same,Ratio IC50,Platelet,0.87
CCCCCOC(=O)N1CCN(C(=O)[C@H](CCC(=O)O)NC(=O)c2cc(N3CCC(NC)CC3)cc(-c3ccccc3)n2)CC1,Ki,P2Y purinoceptor 12,6.5 nM
same,IC50,[1],1000 nM
same,Ratio IC50,Platelet,1.1
CCOC(=O)N1CCN(C(=O)[C@H](CCC(=O)O)NC(=O)c2cc(NCCO)cc(-c3ccccc3)n2)CC1,Ki,P2Y purinoceptor 12,117 nM
same,IC50,[1],12000 nM
same,Ratio IC50,Platelet,14
CCCCCOC(=O)N1CCN(C(=O)[C@H](CCC(=O)O)NC(=O)c2cc(C(=O)NCC)cc(-c3ccccc3)n2)CC1,Ki,P2Y purinoceptor 12,13 nM
same,IC50,[1],9700 nM
same,Ratio IC50,Platelet,13
CCCCOC(=O)N1CCN(C(=O)[C@H](CCC(=O)O)NC(=O)c2cc(OC(=O)N3CC[C@@H](OC)C3)cc(-c3ccccc3)n2)CC1,Ki,P2Y purinoceptor 12,1.5 nM
same,IC50,[1],770 nM
same,Ratio IC50,Platelet,0.97
CCOC(=O)N1CCN(C(=O)[C@H](CCC(=O)O)NC(=O)c2cc(OCCCOC)cc(-c3ccccc3)n2)CC1,Ki,P2Y purinoceptor 12,69 nM
same,IC50,[1],8200 nM
same,Ratio IC50,Platelet,11
CCCCCOC(=O)N1CCN(C(=O)[C@H](CCC(=O)O)NC(=O)c2cc(NC(=O)CN3CCN(C)CC3)cc(-c3ccccc3)n2)CC1,Ki,P2Y purinoceptor 12,2.3 nM
same,IC50,[1],4300 nM
same,Ratio IC50,Platelet,4.1
CCCCCOC(=O)N1CCN(C(=O)[C@H](CCC(=O)O)NC(=O)c2cc(C(=O)N(C)CCCOC)cc(-c3ccccc3)n2)CC1,Ki,P2Y purinoceptor 12,2.6 nM
same,IC50,[1],630 nM
same,Ratio IC50,Platelet,1.4
CCCCCOC(=O)N1CCN(C(=O)[C@H](CCC(=O)O)NC(=O)c2cc(N3CCC(CO)CC3)cc(-c3ccccc3)n2)CC1,Ki,P2Y purinoceptor 12,2.4 nM
same,IC50,[1],1800 nM
same,Ratio IC50,Platelet,6.3
CCCCCCOC(=O)N1CCN(C(=O)[C@H](CCC(=O)O)NC(=O)c2cc(OCCN)cc(-c3ccccc3)n2)CC1,Ki,P2Y purinoceptor 12,8.4 nM
same,IC50,[1],4500 nM
same,Ratio IC50,Platelet,7.9
CCCCOC(=O)N1CCN(C(=O)[C@H](CCC(=O)O)NC(=O)c2cc(OCC3CCN(CCOC)CC3)cc(-c3ccccc3)n2)CC1,Ki,P2Y purinoceptor 12,5.3 nM
same,IC50,[1],620 nM
same,Ratio IC50,Platelet,0.53
CCOC(=O)N1CCN(C(=O)[C@H](CCC(=O)O)NC(=O)c2cc(N3CCC(CO)CC3)cc(-c3ccccc3)n2)CC1,Ki,P2Y purinoceptor 12,54 nM
same,IC50,[1],19000 nM
same,Ratio IC50,Platelet,22
CCCCOC(=O)N1CCN(C(=O)[C@H](CCC(=O)O)NC(=O)c2cc(OC(=O)N3CCC(OCC)CC3)cc(-c3ccccc3)n2)CC1,Ki,P2Y purinoceptor 12,2.1 nM
same,IC50,[1],1000 nM
same,Ratio IC50,Platelet,1.2
CCCCOC(=O)N1CCN(C(=O)[C@H](CCC(=O)O)NC(=O)c2cc(N3CCC(N(C)C)CC3)cc(-c3ccccc3)n2)CC1,Ki,P2Y purinoceptor 12,5 nM
same,IC50,[1],1900 nM
same,Ratio IC50,Platelet,1.4
CCCCCOC(=O)N1CCN(C(=O)[C@H](CCC(=O)O)NC(=O)c2cc(C(=O)N3CCCCC3)cc(-c3ccccc3)n2)CC1,Ki,P2Y purinoceptor 12,2.8 nM
same,IC50,[1],910 nM
same,Ratio IC50,Platelet,2.2
CCOC(=O)N1CCN(C(=O)[C@H](CCC(=O)O)NC(=O)c2cc(N3CCC(N)CC3)cc(-c3ccccc3)n2)CC1,Ki,P2Y purinoceptor 12,10 nM
same,IC50,[1],2800 nM
same,Ratio IC50,Platelet,8.1
CCCCCOC(=O)N1CCN(C(=O)[C@H](CCC(=O)O)NC(=O)c2cc(C(=O)N(C)CC)cc(-c3ccccc3)n2)CC1,Ki,P2Y purinoceptor 12,2.6 nM
same,IC50,[1],580 nM
same,Ratio IC50,Platelet,1.3
